Experimental data pooled from the literature.
Protocols differ between the studies behind these lines.
Target: Serine/threonine-protein kinase PAK 6 (PAK6, Homo sapiens, UniProt Q9NQU5)

CNC(=O)c1cc(Oc2ccc(NC(=O)Nc3ccc(Cl)c(C(F)(F)F)c3)cc2)ccn1
inhibition (enzyme activity, inhibitor; 0.3 µM): -33%

COc1cc2ncnc(Nc3ccc(Oc4ccccc4)cc3C)c2cc1OC
inhibition (enzyme activity, inhibitor; 1 µM): 3%

CCN(CC)c1ccc(C2=NNC(=O)CC2C)cc1[N+](=O)[O-] (centres unmarked)
remaining activity (enzyme activity, inhibitor; 10 µM): 126%

O=C(NCc1ncc(C(F)(F)F)cc1Cl)c1ccc2c(c1)C1(CCS(=O)(=O)CC1)[C@H](C1CC1)N2S(=O)(=O)c1ccc(F)cc1
remaining binding (cell-free assay, competition with immobilised ligand; 1 µM): 100%

N[C@H]1CCN(c2nccc(-c3cnn4ncccc34)n2)C1
remaining binding (binding; 1 µM): 87%

CCN(CC)CCNC(=O)c1c(C)[nH]c(/C=C2\C(=O)Nc3ccc(F)cc32)c1C
inhibition (enzyme activity, inhibitor; 0.3 µM): -11%

Oc1cccc(-c2nc(N3CCOCC3)c3oc4ncccc4c3n2)c1
remaining activity (enzyme activity, inhibitor; 10 µM): 108%

CO[C@H]1CC[C@H](CNc2ccc(S(=O)(=O)NC(=O)c3ccc(N4CCN(CC5=C(c6ccc(Cl)cc6)CC(C)(C)CC5)CC4)cc3Oc3cnc4[nH]ccc4c3)cc2[N+](=O)[O-])CC1
remaining binding (cell-free assay, competition with immobilised ligand; 1 µM): 75%

Nc1nc(NC2CCCCC2)sc1C(=O)c1ccccc1
remaining activity (enzyme activity, inhibitor; 10 µM): 93%

CCCOc1ccc(OC)c(F)c1C(=O)c1ccc(C(=O)N[C@@H]2CNC[C@H]2NC(=O)c2ccc3[nH]ncc3c2)cc1
remaining activity (enzyme activity, inhibitor; 10 µM): 68%

COc1cc(Nc2cnc(C#N)c(O[C@H](C)CN(C)C)n2)ncc1-c1cnn(C)c1
remaining activity (enzyme activity, inhibitor, radiometric; 10 µM): 43%

Cc1cnc(NC2CCOCC2)nc1-n1cnc(C(=O)NC(CN)c2cc(F)cc(Cl)c2)c1 (centres unmarked)
remaining activity (enzyme activity, inhibitor, radiometric; 1 µM): 70%

CSc1cccnc1N1CCN(Cc2nc3ccccc3[nH]2)CC1
remaining binding (cell-free assay, competition with immobilised ligand; 1 µM): 100%

Nc1ncnc2occ(-c3ccc(NC(=O)Nc4cc(C(F)(F)F)ccc4F)cc3)c12
remaining signal (cell-free assay, inhibitor; 20 µM): 53%

CNC(=O)c1ccc(Nc2ncc(C(F)(F)F)c(NCc3nccnc3N(C)S(C)(=O)=O)n2)cc1
remaining binding (cell-free assay, competition with immobilised ligand; 0.1 µM): 100%

N#CCCc1ccc2c(c1)-c1[nH]c3ccc([N+](=O)[O-])cc3c1CC(=O)N2
remaining signal (cell-free assay; 0.5 µM): 104%

CCc1ccccc1C(=O)Nc1n[nH]c2c(C)c(F)c(C3C(C#N)=C(C)N(C)C(C)=C3C#N)cc12
remaining binding (cell-free assay, competition with immobilised ligand; 1 µM): 93%

O=C(Nc1cnn(-c2csc(C(=O)NC3COC3)c2)c1)Nc1c(F)cccc1Cl
remaining activity (enzyme activity, inhibitor; 5 µM): 92.9%

CCS(=O)(=O)c1cc2cc(C[C@@](O)(CC(C)(C)c3ccc(F)cc3C(N)=O)C(F)(F)F)[nH]c2cn1
remaining binding (cell-free assay, competition with immobilised ligand; 1 µM): 77%

Nc1nc(Nc2ccc(S(N)(=O)=O)cc2)nn1C(=O)c1c(F)cccc1F
remaining signal (cell-free assay; 0.5 µM): 101%
